Yeast life ext = yeast lifespan extension; S. cerevisiae growth with nicotinamide, OD615; deaD strain in restrictive glucose medium; inhibition of the nicotinamide effect, % at 10 µM; 130,000 tested, 0.68% active;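 active = inhibition above a set limit, placed 3 SD over the median of all compounds, cut at about 26% in these data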;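 note: 0% = nicotinamide-treated wells and 100% = cells grown without nicotinamide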
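Assay system: DeaD-strain S. cerevisiae. Medium: CSMM-D glucose medium, restrictive. Reagent: nicotinamide, 1.5 mM, co-present with compound. Compound: 10 µM single point, 0.25% DMSO. Schedule: culture preincubation 4 h, compound exposure 48 h, both 30 °C. Detection: absorbance at 615 nm.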
BB579 growth dn = chemicals that inhibit yeast BB579 growth in restrictive medium (lifespan-shortening candidates); S. cerevisiae BB579 growth, OD615, 48 h; inhibition, % at 10 µM; 140,000 tested, 0.51% active;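 active = inhibition above a set limit, 3 SD over the mean compound inhibition, cut at about 44% in these data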
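Material: Saccharomyces cerevisiae DeaD strain BB579, replicative lifespan model yeast; buffer or medium: CSMM-D restrictive synthetic medium containing dextrose (glucose); compound: 10 µM single dose, DMSO 0.25%; timing: 48 h compound exposure at 30 °C after 4 h preincubation; signal: turbidity as optical density at 615 nm; benchmarks: positive control amphotericin B 10 µg/mL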
Measles CPE = protection of cells from measles virus; Measles virus-infected cells, CPE protection, absorbance; protection (pct of control), % at 4 µM; 140,000 tested, 1.5% active; AID 841; in the data active = protection mostly above about 24%, no sharp cut-off; inactive = mostly below about 26%
RAM network inh = yeast RAM network inhibition. S. cerevisiae dse1pr::URA3 reporter, 5-FOA growth OD615, 2 d; analog-sensitive cbk1-as2 kinase mutant strain. inhibition, % at 50 µM. 190,000 tested, 1.8% active;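 active = inhibition above a set limit, 3 SD over mean compound inhibition, cut at about 8.4% in these data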;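 note: 0% = DMSO-only wells with no growth and 100% = 10 µM 1-NA-PP1 full growth; inhibition rescues growth on 5-FOA so higher OD means more RAM inhibition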
The depositor's hits bear a star; · = no result given. An excerpt weighted towards active compounds, which were near 3.8% of everything screened.

SMILES | Yeast life ext | BB579 growth dn | Measles CPE | RAM network inh
CCOC(=O)c1c(CN(C)C)n(-c2ccccc2)c2cc(Br)c(OC)cc12 | 26* | -61 | 11 | 1
O=C(CSc1ccc(F)cc1)NCCSc1ccccc1 | · | · | · | -1
O=C(O)CSc1c(-c2cccs2)[nH]c2ccccc12 | 2 | -16 | 40* | 1
Cn1cc(C=O)c2ccccc21 | · | · | · | 0
O=C1CCN(Cc2nc(-c3ccc(Cl)cc3)no2)CCN1 | · | · | · | 2
O=c1cc(O)c2c(=O)n(-c3ccccc3)c3ccccc3c2o1 | 24 | -3 | 5 | 4
CCn1c(/N=C/c2ccccc2NS(=O)(=O)c2ccc(C)cc2)nc2ccccc21 | 50* | -5 | 66* | 0
O=C(CCN1CCc2ccccc2C(c2ccccc2)C1)c1ccc2c(c1)OCCO2 (stereo not drawn) | 1 | 4 | 41* | -2
Cc1nnc(SCCCN2C(=O)c3ccccc3C2=O)o1 | 8 | -23 | 9 | 1
Cc1cc(Nc2ccccc2)nc(NCc2ccccc2)n1 | -2 | -33 | 2 | 4
O=C(COc1ccccc1C(=O)NCc1ccccn1)Nc1ccc(Br)cc1 | · | · | · | 7
CCC(C)c1ccc(OCCCCN2CCOCC2)cc1 (stereo not drawn) | -8 | 1 | 3 | 1
CCCCNC(=O)c1ccc2c(=O)n(CCCOCC)c(=S)[nH]c2c1 | 0 | -43 | 18 | 4
NC(N)=NC(N)=Nc1ccc(SC(F)(F)F)cc1 | -7 | -20 | 24* | 0
COc1ccc(N2CCN(C(=O)CSc3nnc4c(C)cc5ccc(C)c(C)c5n34)CC2)cc1 | -20 | -35 | 50* | 0
O=C(O)CC(NC(=O)c1sc2ccccc2c1Cl)c1ccc(OC2CCCC2)cc1 (stereo not drawn) | · | · | · | 9.6*
Cc1ccc(/C=c2\sc3nc(-c4cccs4)nn3c2=O)o1 | 8 | -10 | 2 | 9.0*
CCCNC1=CC(=O)CC(C)(C)C1 | -1 | -19 | 7 | 0
CC(NC(=O)/C(C#N)=C/c1ccc(Cl)c([N+](=O)[O-])c1)c1ccccc1 (stereo not drawn) | 5 | 46* | -1 | 4
CCN(CC)C(=O)CCCC(=O)N(CC)CC | · | · | · | 0
C=CCN(CC=C)S(=O)(=O)c1ccc(NC(=S)NC(=O)/C=C/c2ccccc2)cc1 | -8 | -17 | 27 | 10*
Cc1ccc(SCC(=O)N2N=CCC2c2ccccc2)cc1 (stereo not drawn) | · | · | · | 0
COc1ccc(S(=O)(=O)N2c3cc(C)ccc3OCC2C(C)(C)C)cc1 (stereo not drawn) | 5 | -73 | 5 | 5
Cc1ccc2nc(/C(C#N)=C\c3ccc([N+](=O)[O-])o3)[nH]c2c1 | -22 | 99* | 1 | -1
CC(C)n1c(SCC(=O)N2CCCC2)nc2c1c(=O)n(C)c(=O)n2C | -8 | -40 | 33* | -1
SMILES | Yeast life ext | BB579 growth dn | Measles CPE | RAM network inh
c1ccc(COc2ccc(OCCn3cncn3)cc2)cc1 | -16 | -35 | 9 | 2
CC(C)c1ccc(-c2noc(C3CCCN(C(=O)c4ccc(F)cc4F)C3)n2)cc1 (stereo not drawn) | -12 | -46 | 6 | 10*
CCc1cccc(C)c1NC(=O)CCCSc1nc2ccccc2s1 | 8 | -19 | 8 | 8
CCN1C(=O)c2cccc3c(NC(=O)c4cccc(N5C(=O)CCC5=O)c4)ccc1c23 | -3 | -48 | 7 | 9.3*
O=C(NC(=S)N1CCCc2ccccc21)c1ccccc1 | -21 | 4 | 26* | 0
CCN1CC(CN(C)Cc2nc(-c3ccc(C(F)(F)F)cc3)oc2C)CC1=O (stereo not drawn) | · | · | · | 2
Cc1ccc(Oc2nc(CN3CCOCC3)nc3sc4c(c23)CCC(C)C4)cc1C (stereo not drawn) | -8 | 81* | 6 | 1
Cn1nc(C(=O)OCc2ccc(F)cc2)c2ccccc2c1=O | · | · | · | 10*
C=CCN(c1cccc(C(F)(F)F)c1)S(=O)(=O)c1cccc(C(=O)OCC(=O)NC)c1 | -3 | -15 | 8 | 2
Cc1ccc(C)c(NC(=O)c2ccccc2O)c1 | -17 | -10 | 27 | 0
CCOc1ccccc1NC(=O)C(OC(=O)c1ccccc1)c1ccccc1 (stereo not drawn) | 0 | -31 | 6 | 6
O=C(c1ccc([N+](=O)[O-])cc1)N1CCSC1c1ccccc1 (stereo not drawn) | -2 | 0 | 24* | 2
COc1ccc(C(=O)C2CCCN(C(=O)c3cccnc3SC)C2)c(C)c1 (stereo not drawn) | · | · | · | -2
Cc1[nH]n(-c2ncc(-c3ccc(Cl)cc3)s2)c(=O)c1C(c1ccc(Cl)cc1)C(C#N)C#N (stereo not drawn) | 8 | -9 | 1 | 8.6*

High-throughput results (PubChem)
